According to ChEMBL document CHEMBL5058577, “EUbOPEN Chemogenomics Library 2 (Multiplex)” (2022):

Tested on: Fibroblast
Assay: Multiplex assay against human fibroblast
Type: toxicity, cell-based
Outline: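 Cells were classed with CellPathfinder machine-learning gating, first as Hoechst high-intensity objects or normal cells, then (normal cells) as healthy, pyknosed or fragmented nuclei, and finally (pyknosed cells) as mitotic or apoptotic. Staining of live cells at seeding used Hoechst33342, BioTracker Green Microtubule Cytoskeleton Dye, MitoTracker Red and Annexin V Alexa Fluor 680, with imaging on a CQ1 microscope at 37°C and 5% CO2 after compound addition. Tubulin, mitochondrial-mass and membrane-permeability phenotypes are per cents of healthy-nucleus cells.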

[1] = 12 h, 1 µM, compound concentration 1 uM, replicate 1
[2] = 12 h, 1 µM, compound concentration 1 uM, replicate 2
[3] = 12 h, 10 µM, compound concentration 10 uM, replicate 1
[4] = 12 h, 10 µM, compound concentration 10 uM, replicate 2
[5] = 24 h, 1 µM, compound concentration 1 uM, replicate 1
[6] = 24 h, 1 µM, compound concentration 1 uM, replicate 2
[7] = 24 h, 10 µM, compound concentration 10 uM, replicate 1
[8] = 24 h, 10 µM, compound concentration 10 uM, replicate 2
[9] = 48 h, 1 µM, compound concentration 1 uM, replicate 1
[10] = 48 h, 1 µM, compound concentration 1 uM, replicate 2
[11] = 48 h, 10 µM, compound concentration 10 uM, replicate 1
[12] = 48 h, 10 µM, compound concentration 10 uM, replicate 2

Oc1c(CN2CCN(c3ccccn3)CC2)cc(Cl)c2cccnc12
Population Apoptotic (%) [1]: 73% | Population Fragmented Nuclei (%) [1]: 17% | Population Healthy Nuclei (%) [1]: 68% | Population Hoechst High Intensity Objects (%) [1]: 4% | Population Membrane Permeable-Phenotype (%) [1]: 1% | Population Mitochondria Different-Phenotype (%) [1]: 0% | Population Mitotic Cells (%) [1]: 26% | Population Normal (%) [1]: 95% | Population Pyknosed Nuclei (%) [1]: 14% | Population Tubulin-Different-Phenotype (%) [1]: 27% | Total Cell Count [1]: 168 | Population Apoptotic (%) [2]: 57% | Population Fragmented Nuclei (%) [2]: 27% | Population Healthy Nuclei (%) [2]: 54% | Population Hoechst High Intensity Objects (%) [2]: 5% | Population Membrane Permeable-Phenotype (%) [2]: 8% | Population Mitochondria Different-Phenotype (%) [2]: 6% | Population Mitotic Cells (%) [2]: 42% | Population Normal (%) [2]: 94% | Population Pyknosed Nuclei (%) [2]: 18% | Population Tubulin-Different-Phenotype (%) [2]: 43% | Total Cell Count [2]: 152 | Population Apoptotic (%) [3]: 41% | Population Fragmented Nuclei (%) [3]: 17% | Population Healthy Nuclei (%) [3]: 54% | Population Hoechst High Intensity Objects (%) [3]: 5% | Population Membrane Permeable-Phenotype (%) [3]: 0% | Population Mitochondria Different-Phenotype (%) [3]: 25% | Population Mitotic Cells (%) [3]: 58% | Population Normal (%) [3]: 94% | Population Pyknosed Nuclei (%) [3]: 27% | Population Tubulin-Different-Phenotype (%) [3]: 67% | Total Cell Count [3]: 130 | Population Apoptotic (%) [4]: 33% | Population Fragmented Nuclei (%) [4]: 25% | Population Healthy Nuclei (%) [4]: 58% | Population Hoechst High Intensity Objects (%) [4]: 2% | Population Membrane Permeable-Phenotype (%) [4]: 2% | Population Mitochondria Different-Phenotype (%) [4]: 9% | Population Mitotic Cells (%) [4]: 66% | Population Normal (%) [4]: 97% | Population Pyknosed Nuclei (%) [4]: 16% | Population Tubulin-Different-Phenotype (%) [4]: 62% | Total Cell Count [4]: 131 | Population Apoptotic (%) [5]: 50% | Population Fragmented Nuclei (%) [5]: 19% | Population Healthy Nuclei (%) [5]: 67% | Population Hoechst High Intensity Objects (%) [5]: 3% | Population Membrane Permeable-Phenotype (%) [5]: 0% | Population Mitochondria Different-Phenotype (%) [5]: 3% | Population Mitotic Cells (%) [5]: 50% | Population Normal (%) [5]: 96% | Population Pyknosed Nuclei (%) [5]: 13% | Population Tubulin-Different-Phenotype (%) [5]: 30% | Total Cell Count [5]: 174 | Population Apoptotic (%) [6]: 45% | Population Fragmented Nuclei (%) [6]: 29% | Population Healthy Nuclei (%) [6]: 56% | Population Hoechst High Intensity Objects (%) [6]: 5% | Population Membrane Permeable-Phenotype (%) [6]: 8% | Population Mitochondria Different-Phenotype (%) [6]: 7% | Population Mitotic Cells (%) [6]: 55% | Population Normal (%) [6]: 94% | Population Tubulin-Different-Phenotype (%) [6]: 47% | Total Cell Count [6]: 153 | Population Apoptotic (%) [7]: 89% | Population Fragmented Nuclei (%) [7]: 26% | Population Healthy Nuclei (%) [7]: 46% | Population Hoechst High Intensity Objects (%) [7]: 0% | Population Membrane Permeable-Phenotype (%) [7]: 1% | Population Mitochondria Different-Phenotype (%) [7]: 15% | Population Mitotic Cells (%) [7]: 10% | Population Normal (%) [7]: 100% | Population Pyknosed Nuclei (%) [7]: 27% | Population Tubulin-Different-Phenotype (%) [7]: 57% | Total Cell Count [7]: 139 | Population Apoptotic (%) [8]: 56% | Population Fragmented Nuclei (%) [8]: 35% | Population Healthy Nuclei (%) [8]: 41% | Population Hoechst High Intensity Objects (%) [8]: 2% | Population Mitochondria Different-Phenotype (%) [8]: 11% | Population Mitotic Cells (%) [8]: 43% | Population Normal (%) [8]: 97% | Population Pyknosed Nuclei (%) [8]: 22% | Population Tubulin-Different-Phenotype (%) [8]: 68% | Total Cell Count [8]: 134 | Population Apoptotic (%) [9]: 54% | Population Fragmented Nuclei (%) [9]: 17% | Population Healthy Nuclei (%) [9]: 67% | Population Hoechst High Intensity Objects (%) [9]: 5% | Population Membrane Permeable-Phenotype (%) [9]: 1% | Population Mitochondria Different-Phenotype (%) [9]: 1% | Population Mitotic Cells (%) [9]: 45% | Population Normal (%) [9]: 94% | Population Pyknosed Nuclei (%) [9]: 14% | Population Tubulin-Different-Phenotype (%) [9]: 35% | Total Cell Count [9]: 158 | Population Apoptotic (%) [10]: 70% | Population Fragmented Nuclei (%) [10]: 25% | Population Healthy Nuclei (%) [10]: 66% | Population Hoechst High Intensity Objects (%) [10]: 0% | Population Membrane Permeable-Phenotype (%) [10]: 4% | Population Mitochondria Different-Phenotype (%) [10]: 4% | Population Mitotic Cells (%) [10]: 30% | Population Normal (%) [10]: 99% | Population Pyknosed Nuclei (%) [10]: 7% | Population Tubulin-Different-Phenotype (%) [10]: 37% | Total Cell Count [10]: 137 | Population Apoptotic (%) [11]: 85% | Population Fragmented Nuclei (%) [11]: 31% | Population Healthy Nuclei (%) [11]: 32% | Population Hoechst High Intensity Objects (%) [11]: 2% | Population Membrane Permeable-Phenotype (%) [11]: 0% | Population Mitochondria Different-Phenotype (%) [11]: 9% | Population Mitotic Cells (%) [11]: 14% | Population Normal (%) [11]: 97% | Population Pyknosed Nuclei (%) [11]: 35% | Population Tubulin-Different-Phenotype (%) [11]: 38% | Total Cell Count [11]: 137 | Population Apoptotic (%) [12]: 78% | Population Fragmented Nuclei (%) [12]: 34% | Population Healthy Nuclei (%) [12]: 41% | Population Membrane Permeable-Phenotype (%) [12]: 1% | Population Mitochondria Different-Phenotype (%) [12]: 7% | Population Mitotic Cells (%) [12]: 21% | Population Pyknosed Nuclei (%) [12]: 24% | Population Tubulin-Different-Phenotype (%) [12]: 65%
